Consider 5 compounds from ChEMBL document CHEMBL4266062, “Discovery of JND3229 as a New EGFRC797S Mutant Inhibitor with In Vivo Monodrug Efficacy” (ACS Med Chem Lett, 2018).

SMILES strings stand for the structures. Active and inactive are the calls of the source. No cut-off for these calls is given here.

Data set [1] relates to BaF3. Briefly: Antitumor activity against mouse BAF3 cells harboring EGFR 19D/T790M/C797S mutant implanted in Balb/c mouse assessed as tumor growth inhibition at 60 mg/kg, po administered once daily via gavage for 10 days co-treated with cetuximab once every other day relative to control. The class given is functional. The settings on record: 240 h, read-out: TGI. In short, it runs like this: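 Same BaF3-EGFR19D/T790M/C797S xenograft in BALB/c mice (n = 6). Positive-control regimen: 60 mg/kg in 10% NMP/90% PEG300 by oral gavage once daily, plus cetuximab 1 mg/kg in 0.9% NaCl/water ip every other day. Relative tumor volume measured every 2–3 days. TGI taken on the final treatment day versus control; Student's t test.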

Data set [2] concerns Mus musculus. Briefly: Toxicity in Balb/c mouse implanted with mouse BAF3-EGFR 19D/T790M/C797S mutant cells assessed as change in body weight at 10 mg/kg, ip administered twice daily for 10 days measured every 2 to 3 days during compound dosing. The class given is organism-based. The settings on record: in vivo. An outline of the steps:
(§1)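 BALB/c mice with established BaF3-EGFR19D/T790M/C797S xenografts (n = 6); 10 mg/kg in 0.5% HPMC ip twice daily for 10 days versus vehicle. Relative tumor volume and body weight recorded every 2–3 days. TGI taken on the final treatment day versus control; Student's t test.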

The test system of data set [3] is Epidermal growth factor receptor (Homo sapiens), P00533 [L858R,T790M,C797S]. Briefly: Inhibition of EGFR T790M/L858R/C797S mutant (unknown origin) expressed in mouse BAF3 cells assessed as reduction in EGF-induced receptor phosphorylation preincubated for 2 hrs followed by EGF stimulation for 15 mins by Western blot analysis. Format: cell-based. In short, it runs like this: (§2)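 BaF3 cells stably transfected with the mutant EGFR were treated for 2 h across a range of compound concentrations, then stimulated with EGF for 15 min. Cell lysates were collected, and EGFR phosphorylation was read out by Western blot.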

Data set [4] concerns BaF3. Briefly: Antiproliferative activity against mouse BAF3 cells harboring EGFR L858R/T790M/C797S mutant after 72 hrs by resazurin dye based assay. The settings on record: BaF3, 72 h. The class given is functional, cell-based.
Data set [5] relates to Epidermal growth factor receptor (Homo sapiens), P00533 [UNDEFINED MUTATION]. Briefly: Inhibition of EGFR 19D/T790M/C797S mutant (unknown origin) expressed in mouse BAF3 cells assessed as reduction in EGF-induced receptor phosphorylation preincubated for 2 hrs followed by EGF stimulation for 15 mins by Western blot analysis. Format: cell-based. In short, it runs like this: as §2

Data set [6] has as its system BaF3. Briefly: Antitumor activity against mouse BAF3 cells harboring EGFR 19D/T790M/C797S mutant implanted in Balb/c mouse assessed as tumor growth inhibition at 10 mg/kg, ip administered twice daily for 10 days relative to control. The class given is functional. The settings on record: 240 h, read-out: TGI. An outline of the steps: as §1
Data set [7] deals with A-431. Briefly: Antiproliferative activity against human A431 cells harboring wild type EGFR after 72 hrs by resazurin dye based assay. The class given is functional, cell-based. The settings on record: A-431, 72 h.
In data set [8] the test system is Mus musculus. Briefly: In vivo inhibition of EGFR phosphorylation in tumor of Balb/c mouse implanted with mouse BAF3-EGFR 19D/T790M/C797S mutant cells at 10 mg/kg, ip administered twice daily for 10 days by H and E staining based IHC analysis. The class given is functional, organism-based. An outline of the steps:
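Xenograft tumor sections taken from the 10 mg/kg ip twice-daily treated mice and controls. Sections stained with H&E and anti-p-EGFR antibody. p-EGFR labeling quantified as relative integrated optical density; Student's t test versus control.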

Data set [9] concerns BaF3. Briefly: Antiproliferative activity against mouse BAF3 cells harboring EGFR 19D/T790M/C797S mutant after 72 hrs by resazurin dye based assay. The settings on record: BaF3, 72 h. Format: functional, cell-based.
In data set [10] the test system is NCI-H1975. Briefly: Antiproliferative activity against human NCI-H1975 cells harboring EGFR L858R/T790M mutant after 72 hrs by resazurin dye based assay. The class given is functional, cell-based. The settings on record: NCI-H1975, 72 h.
Data set [11] concerns the target Epidermal growth factor receptor (Homo sapiens, UniProt P00533, L858R/T790M). Briefly: Inhibition of recombinant human EGFR T790M/L858R double mutant using poly (Glu,Tyr) 4:1 as substrate after 1 hr by ELISA.
In data set [12] the target is Epidermal growth factor receptor (Homo sapiens, UniProt P00533, C797S/L858R/T790M). Briefly: Inhibition of recombinant human C-terminal His-tagged/N-terminal GST-tagged EGFR (668 to 1210 residues) T790M/L858R/C797S mutant using poly (Glu,Tyr) 4:1 as substrate after 1 hr by ELISA.
Chain of Epidermal growth factor receptor (Homo sapiens, UniProt P00533, C797S/L858R/T790M) (P00533 25-1210 T790M/C797S/L858R limits assumed): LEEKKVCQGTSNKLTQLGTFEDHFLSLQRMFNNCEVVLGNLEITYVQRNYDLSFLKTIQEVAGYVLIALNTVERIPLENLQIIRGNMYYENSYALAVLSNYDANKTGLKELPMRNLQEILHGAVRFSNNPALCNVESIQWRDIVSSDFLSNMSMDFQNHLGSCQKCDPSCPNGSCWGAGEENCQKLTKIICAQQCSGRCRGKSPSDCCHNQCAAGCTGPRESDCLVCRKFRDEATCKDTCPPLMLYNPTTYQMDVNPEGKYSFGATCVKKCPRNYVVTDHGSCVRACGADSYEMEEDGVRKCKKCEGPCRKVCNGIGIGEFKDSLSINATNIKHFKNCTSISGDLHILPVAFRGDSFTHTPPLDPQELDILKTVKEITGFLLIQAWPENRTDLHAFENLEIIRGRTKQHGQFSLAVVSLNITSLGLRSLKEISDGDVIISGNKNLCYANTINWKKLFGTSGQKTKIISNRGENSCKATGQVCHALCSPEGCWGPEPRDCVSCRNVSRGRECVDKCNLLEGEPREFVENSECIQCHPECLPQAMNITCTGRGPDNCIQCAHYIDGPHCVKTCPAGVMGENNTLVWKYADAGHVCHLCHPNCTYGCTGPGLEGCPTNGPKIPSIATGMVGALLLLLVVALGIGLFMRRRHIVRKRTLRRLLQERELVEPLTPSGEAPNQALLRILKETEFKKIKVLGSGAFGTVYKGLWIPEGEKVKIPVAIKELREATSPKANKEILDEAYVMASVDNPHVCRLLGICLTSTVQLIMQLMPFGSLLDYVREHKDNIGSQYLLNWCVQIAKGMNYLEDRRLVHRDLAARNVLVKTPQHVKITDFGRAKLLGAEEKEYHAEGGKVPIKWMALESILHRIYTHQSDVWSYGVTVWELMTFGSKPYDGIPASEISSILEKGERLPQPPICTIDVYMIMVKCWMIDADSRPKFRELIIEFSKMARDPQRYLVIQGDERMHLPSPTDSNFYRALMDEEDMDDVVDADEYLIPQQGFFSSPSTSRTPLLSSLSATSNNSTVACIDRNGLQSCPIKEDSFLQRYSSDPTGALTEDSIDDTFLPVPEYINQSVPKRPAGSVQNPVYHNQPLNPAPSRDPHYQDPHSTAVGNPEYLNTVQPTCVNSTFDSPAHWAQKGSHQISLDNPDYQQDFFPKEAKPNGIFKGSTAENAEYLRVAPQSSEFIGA

Chain of Epidermal growth factor receptor (Homo sapiens, UniProt P00533, L858R/T790M) (P00533 25-1210 T790M/L858R limits assumed): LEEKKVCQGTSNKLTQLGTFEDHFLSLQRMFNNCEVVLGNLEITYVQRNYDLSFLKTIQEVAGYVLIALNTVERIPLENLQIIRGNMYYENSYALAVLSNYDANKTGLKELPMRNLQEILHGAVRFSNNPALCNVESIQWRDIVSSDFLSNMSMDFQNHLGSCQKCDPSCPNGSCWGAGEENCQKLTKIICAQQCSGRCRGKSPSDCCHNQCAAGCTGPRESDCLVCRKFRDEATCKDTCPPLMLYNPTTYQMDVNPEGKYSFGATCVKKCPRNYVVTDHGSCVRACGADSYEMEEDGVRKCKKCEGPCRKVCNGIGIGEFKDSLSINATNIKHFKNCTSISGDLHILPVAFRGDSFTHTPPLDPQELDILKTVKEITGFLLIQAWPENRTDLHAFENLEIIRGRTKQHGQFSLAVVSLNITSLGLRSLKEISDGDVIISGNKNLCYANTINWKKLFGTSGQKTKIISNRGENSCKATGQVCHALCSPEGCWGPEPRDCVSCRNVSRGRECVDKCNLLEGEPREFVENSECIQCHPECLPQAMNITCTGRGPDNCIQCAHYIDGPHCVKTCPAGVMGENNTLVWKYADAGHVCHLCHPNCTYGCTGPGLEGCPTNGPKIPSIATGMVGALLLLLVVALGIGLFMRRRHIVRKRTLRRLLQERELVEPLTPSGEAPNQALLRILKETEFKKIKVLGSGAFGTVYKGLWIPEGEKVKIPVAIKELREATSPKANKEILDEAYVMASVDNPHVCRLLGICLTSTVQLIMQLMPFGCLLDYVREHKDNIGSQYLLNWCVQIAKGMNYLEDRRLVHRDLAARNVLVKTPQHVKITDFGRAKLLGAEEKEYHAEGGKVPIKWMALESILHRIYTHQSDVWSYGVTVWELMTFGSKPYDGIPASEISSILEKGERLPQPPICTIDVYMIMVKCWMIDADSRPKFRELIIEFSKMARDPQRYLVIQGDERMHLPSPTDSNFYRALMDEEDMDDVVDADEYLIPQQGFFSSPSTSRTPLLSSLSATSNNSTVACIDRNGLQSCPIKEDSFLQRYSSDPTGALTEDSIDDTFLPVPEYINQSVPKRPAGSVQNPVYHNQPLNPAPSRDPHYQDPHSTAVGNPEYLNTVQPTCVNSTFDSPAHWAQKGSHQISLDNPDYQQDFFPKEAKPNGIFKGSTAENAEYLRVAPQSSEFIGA
Chain of Epidermal growth factor receptor (Homo sapiens), P00533 [UNDEFINED MUTATION] (P00533 whole entry, looked up, stated change not applied): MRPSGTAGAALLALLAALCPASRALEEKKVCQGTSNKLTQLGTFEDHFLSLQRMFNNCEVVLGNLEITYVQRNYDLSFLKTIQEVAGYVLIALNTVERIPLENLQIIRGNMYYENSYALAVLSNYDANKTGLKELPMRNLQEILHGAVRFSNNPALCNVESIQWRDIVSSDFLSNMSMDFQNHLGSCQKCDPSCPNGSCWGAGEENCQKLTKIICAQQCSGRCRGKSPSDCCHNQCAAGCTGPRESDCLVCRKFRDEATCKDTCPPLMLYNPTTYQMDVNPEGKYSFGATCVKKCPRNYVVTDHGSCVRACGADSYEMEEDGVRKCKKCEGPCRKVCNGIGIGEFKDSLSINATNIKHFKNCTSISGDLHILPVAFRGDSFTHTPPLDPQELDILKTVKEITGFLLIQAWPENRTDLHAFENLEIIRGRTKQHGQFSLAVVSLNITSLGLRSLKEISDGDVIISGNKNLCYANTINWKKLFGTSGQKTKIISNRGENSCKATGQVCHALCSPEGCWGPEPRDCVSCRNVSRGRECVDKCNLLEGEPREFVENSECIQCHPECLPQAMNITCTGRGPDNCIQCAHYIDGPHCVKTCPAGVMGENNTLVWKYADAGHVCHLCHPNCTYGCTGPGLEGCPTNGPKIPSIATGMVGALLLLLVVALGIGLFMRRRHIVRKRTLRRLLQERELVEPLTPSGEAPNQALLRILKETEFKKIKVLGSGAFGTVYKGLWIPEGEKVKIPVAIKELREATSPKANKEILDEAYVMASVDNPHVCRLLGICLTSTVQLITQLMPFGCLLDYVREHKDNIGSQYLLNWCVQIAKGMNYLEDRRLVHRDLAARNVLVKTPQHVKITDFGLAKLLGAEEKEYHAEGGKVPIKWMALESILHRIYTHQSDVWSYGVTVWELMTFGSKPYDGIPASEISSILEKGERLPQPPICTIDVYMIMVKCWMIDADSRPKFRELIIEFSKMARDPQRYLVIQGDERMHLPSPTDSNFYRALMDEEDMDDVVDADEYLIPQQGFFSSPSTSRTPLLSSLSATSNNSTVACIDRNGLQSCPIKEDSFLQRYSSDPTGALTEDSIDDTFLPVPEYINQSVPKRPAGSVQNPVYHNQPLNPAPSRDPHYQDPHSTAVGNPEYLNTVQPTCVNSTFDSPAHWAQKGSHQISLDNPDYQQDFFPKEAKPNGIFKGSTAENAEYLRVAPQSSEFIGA
Chain of Epidermal growth factor receptor (Homo sapiens), P00533 [L858R,T790M,C797S] (P00533 whole entry T790M/C797S/L858R): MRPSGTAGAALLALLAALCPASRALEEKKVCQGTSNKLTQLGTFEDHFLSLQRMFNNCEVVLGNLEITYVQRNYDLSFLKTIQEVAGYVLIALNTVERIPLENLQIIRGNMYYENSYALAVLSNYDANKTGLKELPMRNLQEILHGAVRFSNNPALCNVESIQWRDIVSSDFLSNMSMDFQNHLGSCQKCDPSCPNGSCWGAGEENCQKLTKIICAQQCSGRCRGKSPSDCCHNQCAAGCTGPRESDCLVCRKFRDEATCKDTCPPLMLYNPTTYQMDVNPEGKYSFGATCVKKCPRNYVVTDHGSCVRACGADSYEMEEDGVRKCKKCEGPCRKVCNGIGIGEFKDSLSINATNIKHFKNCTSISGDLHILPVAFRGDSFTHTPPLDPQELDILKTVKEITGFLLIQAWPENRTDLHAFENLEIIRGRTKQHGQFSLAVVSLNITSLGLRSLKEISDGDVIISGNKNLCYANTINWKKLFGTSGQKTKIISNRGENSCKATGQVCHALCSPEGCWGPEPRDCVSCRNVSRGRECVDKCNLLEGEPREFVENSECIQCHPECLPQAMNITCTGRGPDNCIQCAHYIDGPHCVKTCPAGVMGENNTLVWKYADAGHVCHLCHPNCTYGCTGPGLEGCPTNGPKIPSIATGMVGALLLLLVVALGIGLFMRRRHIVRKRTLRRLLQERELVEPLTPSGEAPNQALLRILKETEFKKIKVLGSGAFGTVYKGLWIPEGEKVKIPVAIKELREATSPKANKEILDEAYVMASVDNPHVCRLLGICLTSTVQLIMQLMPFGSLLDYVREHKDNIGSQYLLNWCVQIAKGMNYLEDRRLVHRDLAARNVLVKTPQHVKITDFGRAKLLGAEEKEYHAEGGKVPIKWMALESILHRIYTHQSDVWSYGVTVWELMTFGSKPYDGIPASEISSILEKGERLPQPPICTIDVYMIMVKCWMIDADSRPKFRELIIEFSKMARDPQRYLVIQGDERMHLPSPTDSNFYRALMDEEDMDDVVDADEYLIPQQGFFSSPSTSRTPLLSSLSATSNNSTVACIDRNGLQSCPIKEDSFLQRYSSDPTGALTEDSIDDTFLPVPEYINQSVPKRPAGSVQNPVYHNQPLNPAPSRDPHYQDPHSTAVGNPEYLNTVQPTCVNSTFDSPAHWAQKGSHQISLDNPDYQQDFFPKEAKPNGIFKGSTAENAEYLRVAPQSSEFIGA

For `O=C(Nc1nccs1)C(c1cc(F)ccc1O)N1Cc2ccccc2C1=O` (centres undefined), the inhibition in vivo at 60 mg/kg in [1] was found to be 22.3%.

Take `CCC(=O)N[C@H]1CC[C@H](N2C(=O)N(c3ccccc3Cl)Cc3cnc(Nc4ccc(N5CCN(C)CC5)c(C)c4)nc32)CC1`: in data set [2], the Activity entry is given as “Non-Toxic”. Further, the inhibition result in data set [3] and in [5] was “Dose-dependent effect” throughout. Also, the IC50 in data set [4] is 510 nM; in [7] it was 270 nM; in [9], 320 nM; in data set [10], 310 nM. The inhibition in vivo at 10 mg/kg in data set [6] stood at 42.2%. In addition, the inhibition result in [8] is “Active”.

`COc1cc(N2CCC(N3CCN(C)CC3)CC2)ccc1Nc1ncc(Cl)c(Nc2ccccc2P(C)(C)=O)n1` [BRIGATINIB]: the results for the IC50 in data set [4], in data set [9] and in [10] were 420 nM, 260 nM and 1090 nM, respectively.

Consider `C=CC(=O)Nc1cc(Nc2nccc(-c3cn(C)c4ccccc34)n2)c(OC)cc1N(C)CCN(C)C` [OSIMERTINIB], for which the IC50 in data set [4] was 5150 nM; in data set [7], […]; in data set [9] it was 4610 nM; in [10] it was […].

As for `N#Cc1ccc(O)c(-c2nc(NCc3cnccn3)c3ccccc3n2)c1`, the IC50 stood at 367 nM in [11] and 85.2 nM in data set [12].
